These results are taken from paper PMC5214883 (Molecular cancer therapeutics, 2016).

The structures appear in SMILES notation. Non-standard residues stand in square brackets, D forms with d. Residues, ends and D or L forms follow the SMILES beside them. *: point of attachment. Dolaproine = CO[C@@H]([C@@H]1CCCN1)[C@@H](C)C(=O)O; Dil = CC[C@H](C)[C@H](NC)[C@@H](CC(=O)O)OC; X1 = C[C@@H](N*)[C@@H](O)c1ccccc1; NMeV = CN[C@H](C(=O)O)C(C)C A value given as a limit tells only on which side of the number the result lay.

Data set [1] deals with CAIX-expressing SKRC-52 cells. Description: In vitro cytotoxicity assay. The settings on record: read-out: IC50 (cytotoxicity), 72 h, 37 °C, MTS. It counts as cell-based, human.
In data set [2] the test system is SKRC-52 xenografts. The settings on record: cited from earlier work.
Data set [3] in a line: Linker stability assay in PBS. In kind it is physicochemical. The settings on record: pH 7.4.
The nature of data set [4]: Linker stability assay in mouse serum. It counts as in vitro ADME.
A further data set in a line: Dose escalation study. More on the design: species or system Balb/c nu/nu mice. The conditions noted are these: female, athymic Balb/c nu/nu, mouse, in vivo. Summed up:
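Escalating doses (250 or 500 nmol/Kg) were given as five injections on five consecutive days to […] female athymic Balb/c nu/nu mice aged 8–10 weeks. An acetazolamide-targeted prodrug was compared with an untargeted analogue, with three mice per group.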

Data set [5] relates to SKRC-52 xenografts. Description: Therapy experiments in mice bearing subcutaneous SKRC-52 tumors. The settings on record: 250 nmol/Kg, ten daily administrations. It counts as in vivo, Balb/c nu/nu mice.

Consider `COc1cccc2c1C(=O)c1c(O)c3c(c(O)c1C2=O)C[C@@](O)(C(=O)CO)C[C@@H]3O[C@H]1C[C@H]2[C@H](O[C@@H]3[C@@H](OC)OCCN32)[C@H](C)O1` [PNU-159682], for which the IC50 in data set [1] was determined as 0.16 nM.

Take `CC[C@H](C)[C@@H]([C@@H](CC(=O)N1CCC[C@H]1[C@H](OC)[C@@H](C)C(=O)N[C@H](C)[C@@H](O)c1ccccc1)OC)N(C)C(=O)[C@@H](NC(=O)[C@@H](NC)C(C)C)C(C)C` [MMAE, monomethyl auristatin E] (H-[NMeV]V[Dil][Dolaproine]-X1): in data set [1], the IC50 worked out at 1.5 nM.

On to `CNC(=O)c1cc(Oc2ccc(NC(=O)Nc3ccc(Cl)c(C(F)(F)F)c3)cc2)ccn1` [sorafenib], for which the “activity against SKRC-52 tumors” value in the data set on SKRC-52 xenografts [2] is given as “did not display any detectable activity”.

On to `CC[C@H](C)[C@@H]([C@@H](CC(=O)N1CCC[C@H]1[C@H](OC)[C@@H](C)C(=O)N[C@H](C)[C@@H](O)c1ccccc1)OC)N(C)C(=O)[C@@H](NC(=O)[C@H](C(C)C)N(C)C(=O)OCc1ccc(NC(=O)[C@H](CCCNC(N)=O)NC(=O)[C@@H](NC(=O)CCCCCN2C(=O)CC(SC[C@H](NC(=O)[C@H](CC(=O)O)NC(=O)[C@H](CCCNC(=N)N)NC(=O)[C@H](CC(=O)O)NC(=O)CCCCn3cc(CCCC(=O)Nc4nnc(S(N)(=O)=O)s4)nn3)C(=O)O)C2=O)C(C)C)cc1)C(C)C` (some centres unmarked) [Compound 4a], for which the half-life at 100 μg/ml in data set [3] was more than 48 h. The “main release product (mass spectrometric analysis)” value in data set [4] (degradation profile in mouse serum) was “free MMAE”. Also, in data set [4] (mouse serum, 37 °C, 6 hours, LC-MS), the “conjugate intact after 6 hours in mouse serum” value is given as more than 70%. The compound also showed a half-life in data set [4] (mouse, mouse serum) of approximately 7 h. The compound also registered an MTD at 5 days in the data set “Dose escalation study” of 0.5 µmol/kg. Also, in the data set with SKRC-52 xenografts [5], the “acute toxicity and body weight” value was “no acute toxicity and no significant weight loss”; the durable complete response entry is listed as “One out of five”.

On to `CCN(CC)CCNC(=O)c1c(C)[nH]c(/C=C2\C(=O)Nc3ccc(F)cc32)c1C` [sunitinib], for which, in the data set with SKRC-52 xenografts [2], the “activity against SKRC-52 tumors” value is reported as “did not display any detectable activity”.
